# Assay outcomes (PubChem)
# HCT116 PTEN-null = PTEN-deleted cell growth suppression. HCT116 PTEN-null viability, CellTiter-Glo, 60 h; active compounds read low. viability, % at 10 µM. 140,000 tested, 1.2% active;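 active means viability at or below a set limit, 4 SD under the median of all tested compounds, cut at about 3.7% in these data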;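 further: PTEN knockout HCT116 line with beta catenin targeted HCT116 as companion control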
# HCT116 bCat-KO = beta-catenin-lacking colon tumor cell growth suppression; HCT116 beta-catenin knockout viability, CellTiter-Glo, 60 h; active compounds read low; viability, % at 10 µM; 140,000 tested, 1.5% active; AID 818;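 active means viability at or under a set limit, the compound median less 4 SD, cut at about 6% in these data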;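 further: 0% = Hyamine 1622 control at 20 µM and 100% = untreated cell control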
# H69AR growth 86K = blocks growth of human H69AR lung tumor cells; H69AR lung tumor viability, ATP luminescence, 72 h; active compounds read low; viability, % at 10 µM; 85,000 tested, 6% active; AID 598;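 active means viability at or below 40%; inactive means viability above 40%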;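 further: multidrug resistant small cell line overexpressing MRP-1 efflux transporter; 100% = mean luminescence of untreated control wells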
# HUVEC prolif 384 = blocks proliferation of human endothelial cells | HUVEC proliferation, CellTiter-Glo luminescence, 72 h; active compounds read low | viability, % at 10 µM (by protocol) | 86,000 tested, 1.1% active;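 active means viability at or below 30%; inactive means viability above 30%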;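 further: 100% = median luminescence of DMSO-only cell control wells on each plate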
# Fibroblast inh = blocks proliferation of human lung fibroblasts | 85,000 tested, 1.1% active | AID 719 | LL 47 human lung fibroblast viability, ATP luminescence; active compounds read low | viability, % at 10 µM;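 active means viability at or below 50% in the single dose screen; inactive means viability above 50%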;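 further: compound exposure lasted 72 h before the ATP readout; 100% = median luminescence of untreated cell-only wells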
#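 Assay system: human lung fibroblast line LL 47, low passage. Input: 1,150 fibroblasts seeded per well. Times: overnight cell rest, 72 h compound treatment at 37 °C. Evaluation: % viability of median cell-only signal. Technique: luminescent ATP detection, CellTiter-Glo. Control set: cell-only wells, no compound.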
# * marks the source's active call; other numbers are inactive results; x = no result shown. Shown is part of a subset that was picked to be rich in hits.
SMILES,HCT116 PTEN-null,HCT116 bCat-KO,H69AR growth 86K,HUVEC prolif 384,Fibroblast inh
Cn1c2c(c(=O)n(C)c1=O)C(C(F)(F)F)(C(F)(F)F)N=C(c1ccc(Cl)cc1)N2,4.2,3.0*,x,x,x
COc1ccc(-c2ccc(C#N)c(SCC(=O)NCCc3ccccc3)n2)cc1OC,4.0,5.7*,x,x,x
N#CCCn1cc(/C=N/O)c(-c2ccc(-c3ccccc3)cc2)n1,38.6,47.4,31.8*,56.1,74.2
O=C(NC1CCCC1)c1ccc(CNc2c(N3CCOCC3)c(=O)c2=O)cc1,91.5,80.6,x,x,x
COC(=O)c1cc(NC(=O)c2c(F)c(F)c(F)c(F)c2F)cc(C(=O)OC)c1,73.8,82.6,x,x,x
Cc1onc(-c2c(F)cccc2Cl)c1C(=O)Nc1sc2c(c1C(N)=O)CCC2,15.5,22.8,15.9*,69.8,76.3
CS(=O)(=O)N(CCc1ccccc1)CC(=O)N1CCN(c2ccc(F)cc2)CC1,87.1,84.7,102.0,110.3,100.6
CC(=O)c1sc(NC(=O)C2(F)C(F)(F)C(F)(F)C(F)(F)C(F)(F)C2(F)F)nc1C,12.7,16.1,12.5*,45.1,54.1
Cc1cccnc1NCc1ccc(O)c2ncccc12,2.5*,3.9*,13.4*,68.4,83.5
CN(C)C(=O)c1ccc2c(c1[N+](=O)[O-])C(=O)c1ccccc1C2=O,1.7*,2.0*,x,x,x
CCOC(=O)c1c(C)[nH]c(C(=O)CSc2nnc(-c3ccncc3)n2CC)c1C,102.0,99.5,x,x,x
COc1cccc(NC(=O)Cc2nc(-c3ccccc3)sc2-c2ccc(C)cc2)c1,63.2,72.3,x,x,x
Cc1csc(SCC(=O)Nc2sc3c(c2C#N)CCC3)n1,46.6,48.2,31.6*,78.3,93.6
CCOCC(=O)Nc1cccc(OC)c1,95.3,93.4,28.2*,90.6,95.6
CCN(CC)S(=O)(=O)c1ccc(C(=O)OCn2nnc3ccccc3c2=O)cc1,100.2,90.9,86.4,95.6,99.5
Cc1ccc(OCc2nnc(SCC(=O)c3ccccc3)n2Cc2ccco2)cc1,72.8,66.3,x,x,x
O=C(NCCc1ccc(Cl)cc1)/C(=C/c1cccnc1)NC(=O)c1ccccc1,93.1,98.5,x,x,x
Cc1cc(C)n2nc(CC(=O)NCc3ccc(F)cc3)nc2n1,93.9,91.7,x,x,x
CC(=O)c1nn(-c2cccc(Br)c2)cc1C(=O)c1ccc2ccccc2c1,4.0,3.7*,x,x,x
O=C(NNC(=O)c1ccco1)c1ccccc1,89.1,92.8,x,x,x
O=C(OCn1ncc(Br)c(Br)c1=O)c1ccccc1Cl,2.0*,1.5*,1.2*,2.6*,2.7*
Cc1ccc(-c2nc3ncccc3o2)cc1NC(=O)Cc1ccc(Cl)cc1,70.1,74.8,68.0,98.4,86.6
CCCC(=O)Nc1ccc(N2CCN(C(=O)c3cccs3)CC2)cc1,87.8,89.7,94.2,104.5,101.3
CCNc1ccc(C(=O)OCC)cc1NC(=O)c1cccc(N(C)C)c1,16.4,16.9,22.1*,50.5,50.6
O=C(NC1CCCC1)c1ncn[nH]1,93.7,92.8,x,x,x
SMILES,HCT116 PTEN-null,HCT116 bCat-KO,H69AR growth 86K,HUVEC prolif 384,Fibroblast inh
CCSCCc1nnc(NC(=O)Nc2cccc(C(F)(F)F)c2)s1,3.7*,4.5*,x,x,x
COc1ccc(C(C)(C)C)cc1NC(=O)Nc1ccc2c(c1)OCO2,45.4,46.7,21.8*,59.6,97.8
CCn1c(=O)cc(SCC(=O)NCc2ccco2)c2ccccc21,37.4,23.9,38.6*,60.3,88.8
COc1ccc(-c2ccc(C#N)c(SCC(=O)Nc3sc4c(c3C#N)CCC4)n2)cc1OC,62.2,49.0,1.0*,8.7*,68.3
CCc1ccccc1NC(=O)c1ccc(-n2c(C)ccc2C)cc1,4.0,3.8*,x,x,x
CCOc1ccc(OCC)c(NC(=O)C2CCCN(S(=O)(=O)c3c(C)noc3C)C2)c1 (configuration not stated),22.0,18.4,19.2*,78.0,81.6
C/C(=N\NC(=O)CCCNc1ccc(C)cc1)c1ccccn1,5.5,5.8*,x,x,x
O=C(CN1CCC(O)CC1)N1c2ccccc2C=Cc2ccccc21,102.0,99.3,88.7,93.2,102.5
CCN(CC)S(=O)(=O)c1ccc(O)c(NS(=O)(=O)c2ccccc2F)c1,100.9,95.5,x,x,x
CCCC(=O)Nc1sc2c(c1C#N)CCCCC2,1.0*,0.9*,98.7,82.3,100.5
CCOc1ccc(/C=C/C2=Cc3c(sc(NC(=O)CSc4n[nH]c(N)n4)c3C#N)C(C)(C)C2)cc1,19.6,28.2,1.8*,3.6*,48.0*
CCOC(=O)N1CCC(n2c(SCC(=O)NCc3ccccc3)nc3ccccc3c2=O)CC1,63.0,68.2,57.5,96.2,90.7
CCCCC(=O)NS(=O)(=O)c1ccc(NS(C)(=O)=O)cc1,108.3,91.6,x,x,x
COc1ccc(-c2[nH]c(-c3ccc(F)cc3)nc2SCC(=O)NCc2ccco2)cc1OC,97.1,87.2,39.5*,83.3,95.9
Cc1ccc(S(=O)(=O)c2cc3c(=O)n4ccccc4nc3n(Cc3ccco3)c2=N)cc1C,62.4,69.6,7.8*,86.9,73.4
O=C1CN(C(=O)c2cc(Br)c(Br)s2)c2ccccc2N1,30.6,32.5,15.9*,41.8,79.1
Cc1sc2c(c1C)CN(Cc1ccco1)CN2C(=O)c1ccccc1,x,x,73.2,87.8,89.5
Cn1c(=O)c2c(nc(N3CCN(Cc4ccccc4)CC3)n2CC(=O)c2ccccc2)n(C)c1=O,x,x,31.7*,92.0,93.2
COC(=O)[C@@]1(Cc2ccc(OC)cc2)[C@@H]2C(=CC(=O)[C@H]2CC(=O)C(=O)N2CCCC2)CN1C(=O)c1ccccc1,2.0*,1.9*,x,x,x
COC(=O)c1c(NC(=O)CC2Nc3ccccc3NC2=O)sc(C)c1C (configuration not stated),1.9*,1.6*,x,x,x
